Experimental data reported in ChEMBL document CHEMBL1126928, “N-(1-arylpropionyl)-4-aryltetrahydropyridines, a new class of high-affinity selective sigma receptor ligands” (J Med Chem, 1993).

Tests used:
[1] = biological target: T1, Serotonin 2 (5-HT2) receptor (Rattus norvegicus) (UniProt P30994+P08909+P14842); assay: Percent inhibition of binding of 1.0 nM [3H]ketanserin to 5-hydroxytryptamine 2 receptor in rat cortical membranes at 10 e -5 M; assay type: cell membranes; details: Membrane
Summary of the method: (§1)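 1.0 nM [3H]ketanserin bound to rat cortical membranes. Percent inhibition measured at 10^-5 M test compound, with nonspecific binding defined by 10 μM methysergide.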

D(2) dopamine receptor [2] = biological target: T2, D(2) dopamine receptor (Bos taurus, UniProt P20288); assay: Binding affinity against Dopamine receptor D2 in bovine striatal homogenate using 200 pM [3H]- spiperone and 250 nM unlabeled ketanserin
T2 sequence (P20288 whole entry): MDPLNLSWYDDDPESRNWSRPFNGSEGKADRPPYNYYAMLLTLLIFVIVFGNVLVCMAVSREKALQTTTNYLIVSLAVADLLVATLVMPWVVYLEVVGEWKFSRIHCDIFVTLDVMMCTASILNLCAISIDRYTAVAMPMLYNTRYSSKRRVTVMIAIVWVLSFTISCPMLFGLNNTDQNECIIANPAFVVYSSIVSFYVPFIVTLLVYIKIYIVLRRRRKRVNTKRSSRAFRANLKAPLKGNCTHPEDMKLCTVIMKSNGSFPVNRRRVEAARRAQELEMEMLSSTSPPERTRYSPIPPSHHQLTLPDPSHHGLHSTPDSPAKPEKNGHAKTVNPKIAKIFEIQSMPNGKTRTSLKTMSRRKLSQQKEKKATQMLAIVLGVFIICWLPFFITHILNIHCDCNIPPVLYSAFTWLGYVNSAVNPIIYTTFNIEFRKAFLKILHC
Summary of the method: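 Bovine striatal homogenate, run like the σ assay, with 200 pM [³H]spiperone (21.2 Ci/mmol). Incubation buffer pH 7.40 containing 250 nM ketanserin to block 5-HT2 binding. Measured by filtration and scintillation counting. Results given as IC50.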

[3] = biological target: T3, Serotonin 1 (5-HT1) receptor (Rattus norvegicus) (UniProt P28564+P30940+P19327+P28565); assay: Percent inhibition of binding of 3.0 nM [3H]5-HT to 5-hydroxytryptamine 1 receptor in rat caudate membranes at 10 e -5 M; assay type: cell membranes; details: Membrane
Summary of the method: (§2)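 Rat caudate membranes incubated with 3.0 nM [3H]-5-HT binoxalate. Percent inhibition recorded at 10^-5 M test compound, with nonspecific binding set with 10 μM unlabeled 5-HT.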

[4] = biological target: Glutamate receptor ionotropic, NMDA 2C (Rattus norvegicus) (UniProt Q00961); assay: Binding affinity for Phencyclidine receptor (1 uM) using 2 nM [3H]- TCP radioligand
Chain of Glutamate receptor ionotropic, NMDA 2C (Rattus norvegicus) (Q00961 20-1237 limits assumed): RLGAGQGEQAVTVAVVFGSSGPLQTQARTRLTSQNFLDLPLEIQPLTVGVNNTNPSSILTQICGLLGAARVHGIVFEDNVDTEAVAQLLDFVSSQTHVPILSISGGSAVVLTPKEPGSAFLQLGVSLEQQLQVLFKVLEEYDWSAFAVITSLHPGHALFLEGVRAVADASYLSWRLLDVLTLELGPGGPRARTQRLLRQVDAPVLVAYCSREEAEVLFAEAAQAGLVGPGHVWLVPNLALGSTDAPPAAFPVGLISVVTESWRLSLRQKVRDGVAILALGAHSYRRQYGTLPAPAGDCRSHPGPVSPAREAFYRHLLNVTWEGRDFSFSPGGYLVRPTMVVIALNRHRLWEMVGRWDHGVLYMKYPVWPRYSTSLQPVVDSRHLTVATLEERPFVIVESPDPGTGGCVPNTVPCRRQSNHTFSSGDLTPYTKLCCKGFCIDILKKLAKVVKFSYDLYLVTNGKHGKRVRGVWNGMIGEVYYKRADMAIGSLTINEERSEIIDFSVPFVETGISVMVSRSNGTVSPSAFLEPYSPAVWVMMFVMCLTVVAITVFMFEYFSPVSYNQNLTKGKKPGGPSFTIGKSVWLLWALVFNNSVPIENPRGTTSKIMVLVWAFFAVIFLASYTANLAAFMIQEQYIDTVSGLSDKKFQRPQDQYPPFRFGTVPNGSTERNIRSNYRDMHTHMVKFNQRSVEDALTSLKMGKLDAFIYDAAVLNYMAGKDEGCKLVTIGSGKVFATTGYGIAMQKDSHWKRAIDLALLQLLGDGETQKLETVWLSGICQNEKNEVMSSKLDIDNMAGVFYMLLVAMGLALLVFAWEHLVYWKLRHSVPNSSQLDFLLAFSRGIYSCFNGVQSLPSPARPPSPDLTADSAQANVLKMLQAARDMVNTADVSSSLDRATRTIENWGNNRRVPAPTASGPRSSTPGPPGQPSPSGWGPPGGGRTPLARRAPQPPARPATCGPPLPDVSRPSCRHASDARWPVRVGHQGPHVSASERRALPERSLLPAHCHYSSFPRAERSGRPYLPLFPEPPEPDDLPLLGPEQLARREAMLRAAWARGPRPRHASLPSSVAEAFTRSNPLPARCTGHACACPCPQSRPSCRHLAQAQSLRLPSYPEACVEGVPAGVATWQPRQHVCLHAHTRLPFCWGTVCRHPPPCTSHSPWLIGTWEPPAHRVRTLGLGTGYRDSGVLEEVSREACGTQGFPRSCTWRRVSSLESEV
Summary of the method: (§3)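 Test compound at 10^-5 M, reported as percent inhibition of 2 nM [3H]TCP binding. Binding defined with 1 μM PCP.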

[5] = biological target: D(1A) dopamine receptor (Rattus norvegicus) (UniProt P18901); assay: Binding affinity for dopamine receptor D1 in rat striatal membranes using 500 pM [3H]- SCH 23390 radioligand; assay type: cell membranes; details: Striatum; Membrane
Chain of D(1A) dopamine receptor (Rattus norvegicus) (P18901 whole entry): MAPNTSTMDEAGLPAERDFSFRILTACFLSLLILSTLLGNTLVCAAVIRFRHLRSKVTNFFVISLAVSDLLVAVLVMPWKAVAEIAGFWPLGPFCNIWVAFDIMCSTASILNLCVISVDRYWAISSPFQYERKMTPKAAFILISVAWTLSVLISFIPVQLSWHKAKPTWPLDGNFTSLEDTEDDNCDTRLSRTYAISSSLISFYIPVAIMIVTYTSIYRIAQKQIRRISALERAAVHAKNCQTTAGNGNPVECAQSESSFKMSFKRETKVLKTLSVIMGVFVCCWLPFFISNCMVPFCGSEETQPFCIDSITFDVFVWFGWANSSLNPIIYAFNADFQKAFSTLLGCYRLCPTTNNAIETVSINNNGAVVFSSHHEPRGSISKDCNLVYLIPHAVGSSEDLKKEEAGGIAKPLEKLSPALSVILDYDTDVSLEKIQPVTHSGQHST
Summary of the method: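 Test compound at 10^-5 M, reported as percent inhibition of 500 pM [3H]SCH 23390 binding to rat striatal membranes. Nonspecific binding defined with 100 nM unlabeled SCH 23390.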

[6] = biological target: Glutamate receptor ionotropic, NMDA 2C (Rattus norvegicus) (UniProt Q00961); assay: Binding affinity for Phencyclidine receptor (1 uM) using 2 nM [3H]- TCP radioligand.; summary of the method: as §3
[7] = biological target: T3, Serotonin 1 (5-HT1) receptor (Rattus norvegicus); assay: Percent inhibition of binding of 3.0 nM [3H]5-HT to 5-hydroxytryptamine 1 receptor in rat caudate membranes at 10 e -5 M.; assay type: cell membranes; details: Membrane; summary of the method: as §2
[8] = biological target: T1, Serotonin 2 (5-HT2) receptor (Rattus norvegicus); assay: Percent inhibition of binding of 1.0 nM [3H]-ketanserin to 5-hydroxytryptamine 2 receptor in rat cortical membranes at 10 e-5 M.; assay type: cell membranes; details: Membrane; summary of the method: as §1
Rattus norvegicus = organism: Rattus norvegicus; assay: Binding affinity against Phencyclidine receptor (1 uM) using 2 nM [3H]- TCP radioligand; summary of the method: as §3
D(2) dopamine receptor [9] = biological target: T2, D(2) dopamine receptor; assay: Inhibition of binding against Dopamine receptor D2 in bovine striatal homogenate using 200 pM [3H]- spiperone and 250 nM unlabeled ketanserin

T1 sequence (P08909 whole entry, looked up): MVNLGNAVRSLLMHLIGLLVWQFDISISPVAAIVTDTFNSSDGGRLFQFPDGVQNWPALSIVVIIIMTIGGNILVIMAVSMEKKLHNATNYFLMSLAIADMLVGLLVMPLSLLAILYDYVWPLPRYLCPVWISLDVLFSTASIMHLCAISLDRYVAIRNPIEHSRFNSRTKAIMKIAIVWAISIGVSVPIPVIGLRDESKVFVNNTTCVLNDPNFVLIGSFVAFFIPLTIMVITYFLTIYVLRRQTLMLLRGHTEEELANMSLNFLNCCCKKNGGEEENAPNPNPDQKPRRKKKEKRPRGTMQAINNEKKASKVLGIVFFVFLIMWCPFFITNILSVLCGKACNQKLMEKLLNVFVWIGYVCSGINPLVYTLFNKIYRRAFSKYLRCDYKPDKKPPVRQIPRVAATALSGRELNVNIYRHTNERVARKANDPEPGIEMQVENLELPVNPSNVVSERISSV
T1 sequence (P14842 whole entry, looked up): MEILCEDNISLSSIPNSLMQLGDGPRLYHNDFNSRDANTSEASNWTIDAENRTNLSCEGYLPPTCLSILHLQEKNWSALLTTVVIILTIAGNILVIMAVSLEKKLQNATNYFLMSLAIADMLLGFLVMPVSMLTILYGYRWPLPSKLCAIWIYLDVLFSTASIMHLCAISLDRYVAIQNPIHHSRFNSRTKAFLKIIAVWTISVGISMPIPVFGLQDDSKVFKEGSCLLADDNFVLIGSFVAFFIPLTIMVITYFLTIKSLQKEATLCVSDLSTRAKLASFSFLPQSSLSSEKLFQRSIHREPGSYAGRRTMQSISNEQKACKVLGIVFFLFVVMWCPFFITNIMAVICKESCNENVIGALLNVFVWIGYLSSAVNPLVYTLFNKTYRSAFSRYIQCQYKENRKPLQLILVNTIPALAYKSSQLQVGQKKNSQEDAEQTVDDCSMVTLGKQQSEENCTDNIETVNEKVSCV
T1 sequence (P30994 whole entry, looked up): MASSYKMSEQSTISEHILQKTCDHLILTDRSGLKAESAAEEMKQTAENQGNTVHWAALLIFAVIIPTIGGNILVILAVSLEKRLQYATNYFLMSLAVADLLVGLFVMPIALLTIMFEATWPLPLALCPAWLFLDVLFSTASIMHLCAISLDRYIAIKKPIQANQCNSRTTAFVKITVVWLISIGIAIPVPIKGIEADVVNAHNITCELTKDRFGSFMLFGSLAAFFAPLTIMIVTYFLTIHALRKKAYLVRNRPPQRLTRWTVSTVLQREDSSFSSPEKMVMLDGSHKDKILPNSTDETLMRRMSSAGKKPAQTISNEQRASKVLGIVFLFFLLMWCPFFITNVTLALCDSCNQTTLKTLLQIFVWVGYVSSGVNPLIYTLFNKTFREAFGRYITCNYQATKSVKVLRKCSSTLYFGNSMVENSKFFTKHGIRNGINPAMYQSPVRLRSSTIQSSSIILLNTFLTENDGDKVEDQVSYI

Which inhibition [1] does the source give for `O=C(CCN1CC=C(c2ccc(Cl)cc2)CC1)c1ccc(Cl)cc1` here?
Its inhibition is 84%.

And the IC50 (D(2) dopamine receptor [2])?
Its IC50 is > 5 µM.

And the inhibition [3]?
Its inhibition is 49.5%.

And the Binding affinity [4]?
The Binding affinity was 5.8.

What about the Binding affinity [5] of the same compound?
Its Binding affinity is 31.6.

With `Clc1ccc(C2=CCNCC2)cc1` as the compound, how does the IC50 (D(2) dopamine receptor [2]) read?
The IC50 was > 5 µM.

For `O=C(CCN1CC=C(c2ccc(F)cc2)CC1)c1ccc(Br)cc1`, which IC50 (D(2) dopamine receptor [2]) is on record?
Its IC50 is > 13 µM.

Which IC50 (D(2) dopamine receptor [2]) does the source give for `O=C(CCN1CC=C(c2ccc(Cl)cc2)CC1)c1ccc(F)cc1` here?
Its IC50 is > 5 µM.

For `O=C(CCN1CC=C(c2ccc(Cl)cc2)CC1)c1ccc(Cl)c(Cl)c1`, which IC50 (D(2) dopamine receptor [2]) is on record?
The IC50 was > 5 µM.

Which IC50 (D(2) dopamine receptor [2]) does the source give for `O=C(CCN1CC=C(c2ccc(Cl)cc2)CC1)c1ccccc1F` here?
Its IC50 is > 5 µM.

With `O=C(CCN1CC=C(c2ccc(Cl)cc2)CC1)c1ccccc1` as the compound, how does the Binding affinity [6] read?
The Binding affinity was 0.

What about the IC50 (D(2) dopamine receptor [2]) of the same compound?
Its IC50 is > 5 µM.

What about the inhibition [7] of the same compound?
The inhibition was 72.4%.

What about the Binding affinity [5] of the same compound?
The Binding affinity was 19.

What about the inhibition [8] of the same compound?
The inhibition was 96.9%.

Which IC50 (D(2) dopamine receptor [2]) does the source give for `O=C(CCN1CC=C(c2ccc(Cl)cc2)CC1)c1ccc(Br)cc1` here?
The IC50 was > 5 µM.

How did the IC50 (D(2) dopamine receptor [2]) turn out when `c1ccc(CCCCN2CCC(c3ccccc3)CC2)cc1` was run?
The IC50 was 0.335 µM.

Which IC50 (D(2) dopamine receptor [2]) does the source give for `C1=C(c2ccccc2)CCNC1` here?
The IC50 was > 5 µM.

How did the IC50 (D(2) dopamine receptor [2]) turn out when `O=C(CCN1CC=C(c2ccc(F)cc2)CC1)c1ccc(F)cc1` was run?
Its IC50 is > 10 µM.

With `COc1ccc(C(=O)CCN2CC=C(c3ccc(Cl)cc3)CC2)cc1OC` as the compound, how does the IC50 (D(2) dopamine receptor [2]) read?
Its IC50 is > 5 µM.

`CN(C)CCC(=O)c1ccccc1` was tested. Which IC50 (D(2) dopamine receptor [2]) did it give?
The IC50 was > 5 µM.

What does the source list for `O=C(CCN1CC=C(c2ccc(F)cc2)CC1)c1ccccc1`?
inhibition (Rattus norvegicus): 0%; inhibition [1]: 94.8%; IC50 (D(2) dopamine receptor [2]): > 5 µM; inhibition [3]: 64.5%; inhibition [5]: 23.9%

Which IC50 (D(2) dopamine receptor [2]) does the source give for `O=C(CCN1CCC(c2ccccc2)CC1)c1ccccc1` here?
The IC50 was > 5 µM.

How did the IC50 (D(2) dopamine receptor [2]) turn out when `O=C(CCN1CC=C(c2ccc(F)cc2)CC1)c1ccc(Cl)cc1` was run?
The IC50 was > 15 µM.

With `CCN(CC)CCC(=O)c1ccccc1` as the compound, how does the IC50 (D(2) dopamine receptor [2]) read?
The IC50 was > 5 µM.

How did the IC50 (D(2) dopamine receptor [9]) turn out when `N#Cc1ccc(C(=O)CC2CCN(CC3CC3)CC2)cc1` was run?
Its IC50 is > 1 µM.

How did the IC50 (D(2) dopamine receptor [2]) turn out when `O=C(CCN1CC=C(c2ccc(Cl)cc2)CC1)c1ccc(F)c(F)c1` was run?
Its IC50 is > 5 µM.

`CCCN(CCC)CCC(=O)c1ccccc1` was tested. Which IC50 (D(2) dopamine receptor [2]) did it give?
The IC50 was > 5 µM.

For `O=C(CCN1CC=C(c2ccc(Cl)cc2)CC1)c1ccc2c(c1)OCO2`, which IC50 (D(2) dopamine receptor [2]) is on record?
Its IC50 is > 5 µM.

`O=C(CCN1CC=C(c2ccccc2)CC1)c1ccccc1` was tested. Which IC50 (D(2) dopamine receptor [2]) did it give?
The IC50 was > 5 µM.
